The list is not random: actives were taken first. Their share in the collection is about 3.2%.
DAX1 inh-1: DAX1 (NR0B1) inhibition, primary screen; HEK293T StAR-luciferase reporter, SF-1/DAX-1 repression relief; inhibition, % at 6.8 µM; 370,000 tested, 1.1% active; AID 652010;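 active means inhibition above the mean over all tested compounds plus 3 SD, cut at about 3.6% in these data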;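 further: 0% = DAX-1 cells with DMSO and 100% = cells lacking DAX-1 with DMSO; higher inhibition means more luminescence from relief of DAX-1 repression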
NR2E3 ag-1: human photoreceptor-specific nuclear receptor agonism | 360,000 tested, 0.35% active | inhibition of corepressor binding, % at 3.98 µM | AID 602229 | CHO-S Gal4-NCOR/VP16-NR2E3 two-hybrid, luciferase | Q9Y5X4;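 active means inhibition above the mean of all tested compounds plus 3 SD, cut at about 70% in these data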;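 further: 0% = DMSO with NR2E3 transfected cells and 100% = cells lacking NR2E3 construct; higher means lower luciferase signal from less NR2E3 corepressor binding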
JMJD2C inh: blocks human GASC-1 demethylase activity; Q9H3R0; GST-JMJD2C(1-420) H3K9me3 demethylation, DELFIA europium; inhibition, % at 2.35 µM; 330,000 tested, 0.069% active;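 active means more than half of a compound's replicate wells show inhibition beyond 50%, single wells judged on their own value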;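 further: signal counts dimethyl H3K9 product captured on neutravidin plate; 0% = median of DMSO wells and 100% = 0.3 times that DMSO median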
Target sequence (Q9H3R0 1-420 limits assumed): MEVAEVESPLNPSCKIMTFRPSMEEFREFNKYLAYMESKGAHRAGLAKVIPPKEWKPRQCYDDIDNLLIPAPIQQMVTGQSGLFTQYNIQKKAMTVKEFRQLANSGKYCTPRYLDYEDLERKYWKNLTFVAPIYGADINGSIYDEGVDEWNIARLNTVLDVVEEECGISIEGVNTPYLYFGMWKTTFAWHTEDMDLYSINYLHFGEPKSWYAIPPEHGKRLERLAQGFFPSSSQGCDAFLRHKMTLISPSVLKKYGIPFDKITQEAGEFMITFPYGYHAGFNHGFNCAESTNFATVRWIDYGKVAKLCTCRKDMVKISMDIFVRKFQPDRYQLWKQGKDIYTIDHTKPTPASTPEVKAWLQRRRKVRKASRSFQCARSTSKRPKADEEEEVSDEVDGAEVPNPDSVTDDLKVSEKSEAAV
NR2E3 ag-2: activates human photoreceptor nuclear receptor NR2E3; inhibition of corepressor binding, % at 4.78 µM; GST-NR2E3/biotin-RetCOR TR-FRET, 1536-well; Q9Y5X4; 320,000 tested, 0.12% active;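 active means percent inhibition above the cutoff of mean plus 3 SD of all tested compounds, set per screening campaign, cut at about 20% in these data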;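 further: 0% = DMSO wells and 100% = biotin wells as full block of FRET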
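Material: NR2E3–RetCOR corepressor complex / Incubation: Compound–protein incubation for 5 h at 4 °C / Dosing: compound at 4.8 µM, single dose / Detection: time-resolved FRET / Benchmarks: high control biotin, low control 0.6% DMSO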
SMARCA2 activ: SMARCA2 function activation, primary screen; MG213 cells, MMTV-luciferase reporter, dexamethasone, overnight; activation, % at 9.1 µM; 370,000 tested, 1% active; in the data active means activation above about 7.8%;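 further: 0% = vehicle wells and 100% = reference activator wells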
DAX1 inh-2: NR0B1 (DAX1) inhibition | HEK293 Gal4-DAX1 luciferase reporter, luminescence | P51843 | 340,000 tested, 0.99% active | inhibition, % at 6.75 µM | AID 504766;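 active means inhibition above the mean over all tested compounds plus 3 SD, cut at about 4.2% in these data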;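 further: 0% = DAX1-transfected cells with DMSO and 100% = empty-vector control cells with DMSO; inhibition shows as a rise in luminescence from relieved DAX1 repression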
Target sequence (P51843 207-470 limits assumed): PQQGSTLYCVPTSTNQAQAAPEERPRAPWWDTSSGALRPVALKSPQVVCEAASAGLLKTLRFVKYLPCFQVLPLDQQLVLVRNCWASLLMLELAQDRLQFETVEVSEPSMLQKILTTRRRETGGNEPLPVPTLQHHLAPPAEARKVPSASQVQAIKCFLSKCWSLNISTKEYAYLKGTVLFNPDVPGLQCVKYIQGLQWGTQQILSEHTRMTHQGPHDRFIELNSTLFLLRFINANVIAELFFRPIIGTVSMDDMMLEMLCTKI
SMARCA2 conf: SMARCA2 activation, confirmation screen | shares compounds with SMARCA2 activ | MG213 cells, MMTV-luciferase with dexamethasone, luminescence, overnight; MG213 cells expressing E1A, Rb sequestered; DMSO wells 0%, reference activator 100% | activation, % at 9.1 µM | 3,500 tested, 30% active;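 active means activation above its plate's cutoff, the mean activation of tested wells plus 3 SD, cut at about 7.9% in these data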
VP16 Luc act: counter-screen for SMARCA2 activators: GAL4-VP16 luciferase reporter activation | shares compounds with SMARCA2 activ | HEK293 GAL4-VP16 pG5luc reporter, luciferase luminescence; scaled: DMSO wells 0%, SAHA wells 100% | activation, % at 9.1 µM | 3,500 tested, 41% active | AID 686939;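 active means activation above the solvent-only control well mean plus 3 SD, averaged across control plates, cut at about 5.2% in these data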
Active calls of the source: *; nt = no result shown.

SMILES | DAX1 inh-1 | NR2E3 ag-1 | JMJD2C inh | NR2E3 ag-2 | SMARCA2 activ | DAX1 inh-2 | SMARCA2 conf | VP16 Luc act
Cc1ccc(S(=O)(=O)CCC(=O)NCc2ccc(Cl)cc2)cc1 | 0.2 | -2.9 | 3.2 | -2.3 | 0.1 | 0.2 | nt | nt
Clc1ccc(-c2nnc(SCc3cccc4ccccc34)n2-c2ccc(Cl)cc2)cc1 | -1.5 | nt | nt | nt | -5.0 | nt | nt | nt
Cc1ccc(C(=O)CCC(=O)OCC(=O)NNC(=O)c2ccc([N+](=O)[O-])cc2)cc1 | 0.5 | 5.0 | 6.0 | 1.4 | 9.3* | 0.0 | -0.1 | 0.6
Cc1occc1-c1nc(-c2ccncc2)no1 | 0.2 | -32.2 | 23.6 | 1.7 | 0.4 | -0.1 | nt | nt
COc1ccc2[nH]c3c(=S)nc[nH]c3c2c1 | 0.4 | -23.2 | 24.5 | -3.1 | 9.7* | 0.6 | 5.9 | 3.0
O=C(Nc1ccccc1)Nc1nccs1 | 0.0 | -18.1 | -16.5 | 1.0 | 9.0* | -0.2 | 4.2 | 2.7
Cc1ccc(NNC(=O)c2c(F)cccc2Cl)cc1C | -0.4 | -54.1 | 7.4 | -2.4 | 8.1* | 0.5 | 1.4 | 1.2
Cc1ccc(C)c(NC(=O)CN2C(=O)CC(C)S(=O)(=O)c3ccccc32)c1 (stereo not drawn) | 0.1 | -17.4 | 11.2 | -0.7 | -1.0 | 0.2 | nt | nt
O=C(CSc1ccc(-c2cccs2)nn1)N1CCCCCC1 | 0.7 | -34.3 | -16.8 | -57.2 | 13.0* | -1.0 | 5.3 | 5.7*
Cc1ccc(-n2c(C)cc(C=C(C#N)C#N)c2C)cc1 | -0.1 | -34.2 | 28.2 | 0.7 | 11.9* | 1.1 | 0.8 | 2.2
S=c1[nH]nc(Nc2cccc(Cl)c2)s1 | 1.6 | -24.9 | 1.4 | -4.5 | -1.6 | 2.1 | nt | nt
CN(CC(=O)Nc1cccc(F)c1)C(=O)c1cccc(S(=O)(=O)N2CCN(Cc3ccccc3)CC2)c1 | -1.6 | 22.0 | nt | nt | -3.9 | -2.4 | nt | nt
COC(=O)C1CN(Cc2cn(CCC3OCCO3)nn2)CCS(=O)(=O)N1Cc1ccc(C)cc1 (stereo not drawn) | 0.6 | nt | nt | nt | -3.6 | nt | nt | nt
CC(=O)OCC(=O)N1N=C(c2ccc3ccccc3c2)CC1c1ccccc1 (stereo not drawn) | 0.5 | -47.1 | -2.2 | 0.6 | -1.9 | -0.9 | nt | nt
O=C(Nc1ccc(N2CCOCC2)nc1)c1ccccc1Cl | 0.7 | -21.0 | 10.0 | -1.4 | 9.6* | 3.0 | 1.7 | 2.4
O=C(Cc1ccccc1F)Nc1ccc(S(=O)(=O)N2CCCCC2)cc1 | -0.7 | 24.2 | 8.3 | -0.9 | -2.2 | 0.1 | nt | nt
CCc1nnc(N/N=C\c2ccc(OC(C)=O)c(OC)c2)n1N | -1.1 | 10.8 | 5.4 | -0.9 | 8.6* | -0.8 | -1.6 | 1.6
O=C1NC[C@H](CCCCN2C[C@H](Cc3ccc(O)cc3)N(CCc3ccc(O)cc3)C(=O)C2=O)N(CC2CCCCC2)C1=O | -0.4 | 15.5 | nt | nt | 8.5* | nt | 0.4 | 2.5
CC(=O)c1ccc(NC(=O)/C(=C\c2ccco2)NC(=O)c2ccco2)cc1 | 0.3 | -11.2 | -2.9 | -1.0 | -1.6 | -1.0 | nt | nt
COc1cccc(NC(=O)CCc2c(C)nn(-c3ccc(N4CCOCC4)nn3)c2C)c1 | 0.0 | 2.2 | -9.8 | -1.1 | 10.6* | 0.7 | 1.8 | 2.9
COC(=O)[C@]12C[C@H](CC(=O)N3CCN(C(=O)c4ccco4)CC3)C(=O)N(Cc3cccc4ccccc34)C1=C[C@H](C1CCCC1)O[C@@H]2C | -1.1 | nt | nt | nt | -2.4 | nt | nt | nt
COc1ccc(-c2nc(N)ncc2-c2ccc(OC)c(OC)c2)c(O)c1 | -0.6 | 19.6 | -7.4 | nt | 8.1* | -0.7 | 7.0 | 1.2
CN(C)c1cnn(-c2ccccc2)c(=O)c1Cl | 1.2 | -41.5 | -4.1 | -0.4 | 8.5* | 1.4 | 6.1 | 2.0
CN1CC=C(c2ccccc2)N(c2ccccc2)C1=O | 0.0 | nt | nt | nt | 0.8 | nt | nt | nt
CCN(CCCNC(=O)CN1C(=O)COc2ccc(S(=O)(=O)N3CCC(C)CC3)cc21)Cc1ccccc1 | 0.3 | -1.4 | 6.8 | -3.6 | -1.8 | 1.8 | nt | nt
SMILES | DAX1 inh-1 | NR2E3 ag-1 | JMJD2C inh | NR2E3 ag-2 | SMARCA2 activ | DAX1 inh-2 | SMARCA2 conf | VP16 Luc act
CC(=NNC(=O)c1cccc(S(=O)(=O)N2CCOCC2)c1)c1ccc(Cl)cc1 | 0.9 | 6.0 | -3.6 | nt | -3.4 | -0.4 | nt | nt
Cc1ccc(Cn2cc(COC(=O)NCC(C)C)nn2)cc1 | -0.2 | nt | nt | nt | -0.7 | nt | nt | nt
Cc1cccc2nc(-c3ccco3)c(Nc3ccccc3)n12 | -1.1 | 8.6 | 2.6 | 0.0 | -3.7 | -1.1 | nt | nt
O[C@H](COc1ccc(F)cc1)CN1CCC(C(O)(c2ccccc2)c2ccccc2)CC1 | 0.6 | nt | nt | nt | 3.3 | nt | nt | nt
O=C(OCC(=O)N1CCOCC1)c1ccccc1Br | 0.2 | -44.3 | -11.1 | 0.5 | -0.2 | 0.8 | nt | nt
O=C(NCCN1C(=O)S/C(=C\c2ccc(Cl)cc2Cl)C1=O)C1=COCCO1 | 0.6 | 10.7 | -3.2 | -2.3 | 8.1* | 0.9 | 3.9 | 0.3
CCCCOc1ccc(C(=O)n2ccc3ccc(-c4ccc5ccn(Cc6ccc(OC)cc6)c5c4)cc32)cc1 | -1.8 | nt | nt | nt | -3.0 | nt | nt | nt
COCCCN1C(=O)[C@H](CC(=O)NCc2cccc(C(F)(F)F)c2)[C@]2(C(=O)OC)CCCCC=C12 | -0.7 | nt | nt | nt | -3.4 | nt | nt | nt
COC(=O)[C@H](C(C)C)N1Cc2nnn(CC3CCCCC3)c2-c2ccccc2S1(=O)=O | -0.3 | nt | nt | nt | -1.4 | nt | nt | nt
C#CCNC(=O)C[C@H]1C(=O)N(CCCOC)C2=CCCCC[C@]21C(=O)OC | 0.1 | nt | nt | nt | -3.4 | nt | nt | nt
O=S(=O)(c1cccc(-c2n[nH]c(=S)n2C2CCCC2)c1)N1CCOCC1 | 0.4 | -5.2 | -2.0 | 0.2 | 8.8* | 1.6 | -0.9 | 0.4
C#CCN(C[C@H]1[C@H](OC(=O)NC2CC2)[C@H](OC(=O)NC2CC2)C[C@H]2C(=O)N(c3ccccc3)C(=O)[C@@H]12)S(=O)(=O)c1ccc(C)cc1 | -0.3 | -20.2 | nt | nt | 4.5 | 0.6 | nt | nt
O=C(O)c1ccc(C[n+]2c(-c3ccccc3)csc2Nc2ccccc2)cc1 | -0.2 | 3.8 | 13.4 | 1.9 | 10.2* | 2.1 | -1.7 | 1.1
NC(=O)C1CCCN(Cc2ccc(Cl)cc2)C1 (stereo not drawn) | 0.6 | -24.6 | 7.6 | -1.1 | 8.3* | 1.0 | 6.0 | -1.1
CCn1c(COc2ccc(C)cc2)nnc1SCC(=O)Nc1ccc(Oc2ccccc2)cc1 | -0.5 | nt | nt | nt | -5.0 | nt | nt | nt
CCOC(=O)c1ccc(-n2c(CN3CCC(O)CC3)nc3ccc([N+](=O)[O-])cc3c2=O)cc1 | -1.0 | -41.7 | 8.1 | 1.5 | 19.2* | -1.0 | 9.5* | 0.1

Compound activity deposited in PubChem BioAssay by several laboratories.
